Measured values: PubChem BioAssay AID588560 (The Scripps Research Institute Molecular Screening Center, 2011)
The source made the active and inactive calls.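 Rule for the calls: active = inhibition of 50% or more against any one of four protein arginine deiminase enzymes; inactive = the rest.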

Columns and labels:
Assay in all cases: single-point PAD isozyme panel inhibition – biochemical, colorimetric, BAEE substrate, recombinant enzymes, selectivity assay for PAD4 inhibitor project, late-stage follow-up (AID 588560)
[1] = target: Protein-arginine deiminase type-1 (Homo sapiens) (UniProt Q9ULC6); conditions: recombinant PAD1-4, BAEE citrulline colorimetric, 15 min; PAD1; at 10 µM; active compounds read high
In short: (§1)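 assay system = recombinant PAD1, PAD2, PAD3 or PAD4 enzyme, one isozyme per assay | medium = Tris pH 7.6 buffer with CaCl2 and DTT | schedule = 15 min enzyme–compound preincubation plus 15 min substrate reaction, both 37 °C | detection = colorimetric citrulline detection with diacetyl monoxime/thiosemicarbazide, absorbance 540 nm | control set = DMSO-treated enzyme as uninhibited reference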

[2] = target: Protein-arginine deiminase type-2 (Homo sapiens) (UniProt Q9Y2J8); conditions: recombinant PAD1-4, BAEE citrulline colorimetric, 15 min; PAD2; at 10 µM; active compounds read high
In short: as §1

[3] = target: Protein-arginine deiminase type-3 (Homo sapiens) (UniProt Q9ULW8); conditions: recombinant PAD1-4, BAEE citrulline colorimetric, 15 min; PAD3; at 10 µM; active compounds read high
In short: as §1

[4] = target: Protein-arginine deiminase type-4 (Homo sapiens) (UniProt Q9UM07); conditions: recombinant PAD1-4, BAEE citrulline colorimetric, 15 min; PAD4; at 10 µM; active compounds read high
In short: as §1

Sequence of Protein-arginine deiminase type-3 (Homo sapiens) (Q9ULW8 whole entry, looked up): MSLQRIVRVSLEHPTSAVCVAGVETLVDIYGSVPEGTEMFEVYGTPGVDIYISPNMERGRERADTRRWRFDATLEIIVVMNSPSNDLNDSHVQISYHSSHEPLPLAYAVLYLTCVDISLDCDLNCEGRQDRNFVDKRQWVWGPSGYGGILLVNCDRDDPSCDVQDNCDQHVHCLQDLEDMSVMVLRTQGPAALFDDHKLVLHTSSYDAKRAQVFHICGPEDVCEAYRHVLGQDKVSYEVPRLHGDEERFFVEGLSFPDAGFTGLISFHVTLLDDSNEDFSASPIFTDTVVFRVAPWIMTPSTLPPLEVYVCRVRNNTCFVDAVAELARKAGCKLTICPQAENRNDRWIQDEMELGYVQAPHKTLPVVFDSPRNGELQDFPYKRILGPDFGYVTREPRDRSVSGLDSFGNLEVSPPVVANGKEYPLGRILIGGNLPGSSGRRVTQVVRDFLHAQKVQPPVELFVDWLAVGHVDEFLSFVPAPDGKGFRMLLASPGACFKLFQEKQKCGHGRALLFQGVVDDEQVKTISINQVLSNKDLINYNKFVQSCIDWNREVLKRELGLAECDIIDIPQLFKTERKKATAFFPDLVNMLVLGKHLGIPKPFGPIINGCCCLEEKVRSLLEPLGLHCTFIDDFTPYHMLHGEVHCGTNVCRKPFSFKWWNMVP
Sequence of Protein-arginine deiminase type-2 (Homo sapiens) (Q9Y2J8 whole entry, looked up): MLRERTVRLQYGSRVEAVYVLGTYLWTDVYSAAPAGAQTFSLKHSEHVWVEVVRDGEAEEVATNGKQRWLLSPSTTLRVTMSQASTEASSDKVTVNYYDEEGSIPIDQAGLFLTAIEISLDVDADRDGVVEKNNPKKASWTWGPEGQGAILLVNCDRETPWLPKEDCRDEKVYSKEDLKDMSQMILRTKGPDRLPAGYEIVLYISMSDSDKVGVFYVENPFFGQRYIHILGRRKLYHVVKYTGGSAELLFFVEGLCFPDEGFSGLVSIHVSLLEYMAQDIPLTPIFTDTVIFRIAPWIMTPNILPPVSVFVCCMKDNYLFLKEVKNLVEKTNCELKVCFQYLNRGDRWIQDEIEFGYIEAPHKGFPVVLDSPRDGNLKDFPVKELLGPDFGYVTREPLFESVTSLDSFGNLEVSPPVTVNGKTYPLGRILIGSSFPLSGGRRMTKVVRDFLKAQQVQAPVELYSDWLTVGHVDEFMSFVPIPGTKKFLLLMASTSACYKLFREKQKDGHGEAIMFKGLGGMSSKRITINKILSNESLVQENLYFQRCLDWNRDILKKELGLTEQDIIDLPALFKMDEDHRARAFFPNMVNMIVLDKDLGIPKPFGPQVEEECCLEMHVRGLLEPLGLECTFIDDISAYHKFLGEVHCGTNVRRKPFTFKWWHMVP
Sequence of Protein-arginine deiminase type-1 (Homo sapiens) (Q9ULC6 whole entry, looked up): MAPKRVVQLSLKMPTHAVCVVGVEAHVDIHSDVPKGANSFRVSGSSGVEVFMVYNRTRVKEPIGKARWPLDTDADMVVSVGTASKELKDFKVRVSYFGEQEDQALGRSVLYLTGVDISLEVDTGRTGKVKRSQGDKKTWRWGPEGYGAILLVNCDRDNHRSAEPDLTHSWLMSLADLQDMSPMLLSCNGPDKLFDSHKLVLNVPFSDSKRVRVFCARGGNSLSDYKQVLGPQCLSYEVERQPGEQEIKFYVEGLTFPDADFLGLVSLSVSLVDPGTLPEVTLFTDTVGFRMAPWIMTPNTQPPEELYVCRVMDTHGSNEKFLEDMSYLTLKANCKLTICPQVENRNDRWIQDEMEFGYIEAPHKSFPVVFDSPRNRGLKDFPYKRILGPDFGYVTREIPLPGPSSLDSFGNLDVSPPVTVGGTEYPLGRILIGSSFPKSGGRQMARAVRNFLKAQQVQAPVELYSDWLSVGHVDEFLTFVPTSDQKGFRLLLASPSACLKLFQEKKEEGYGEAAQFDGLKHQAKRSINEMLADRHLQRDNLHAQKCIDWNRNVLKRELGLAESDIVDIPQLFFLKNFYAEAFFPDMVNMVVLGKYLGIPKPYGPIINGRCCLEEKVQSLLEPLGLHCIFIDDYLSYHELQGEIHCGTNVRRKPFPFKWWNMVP
Sequence of Protein-arginine deiminase type-4 (Homo sapiens) (Q9UM07 whole entry, looked up): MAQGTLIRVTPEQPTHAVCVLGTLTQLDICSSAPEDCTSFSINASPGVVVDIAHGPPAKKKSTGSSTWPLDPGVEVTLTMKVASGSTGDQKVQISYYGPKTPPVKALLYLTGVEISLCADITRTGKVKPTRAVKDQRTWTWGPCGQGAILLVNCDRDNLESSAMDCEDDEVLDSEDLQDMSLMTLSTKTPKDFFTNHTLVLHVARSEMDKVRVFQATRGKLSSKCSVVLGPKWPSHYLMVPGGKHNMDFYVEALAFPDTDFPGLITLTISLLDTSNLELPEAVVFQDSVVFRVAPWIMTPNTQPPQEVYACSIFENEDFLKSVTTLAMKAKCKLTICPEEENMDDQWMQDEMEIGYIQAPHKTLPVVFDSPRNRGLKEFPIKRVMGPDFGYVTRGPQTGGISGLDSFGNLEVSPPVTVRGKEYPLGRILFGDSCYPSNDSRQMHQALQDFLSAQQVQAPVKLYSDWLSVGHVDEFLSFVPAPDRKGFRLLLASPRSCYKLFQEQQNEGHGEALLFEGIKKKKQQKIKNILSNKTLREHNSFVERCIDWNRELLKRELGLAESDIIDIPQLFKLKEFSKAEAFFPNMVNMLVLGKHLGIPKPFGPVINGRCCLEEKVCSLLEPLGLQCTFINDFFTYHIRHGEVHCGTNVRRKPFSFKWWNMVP

SMILES	inhibition [1]	inhibition [2]	inhibition [3]	inhibition [4]
NC1=CC(=O)c2ccc(-c3ccccn3)nc2C1=O	73%	101%	90%	
NC1=CC(=O)c2ccc(-c3cc(C(=O)O)ccc3N)nc2C1=O	-13% (inactive)	-19% (inactive)	8% (inactive)	13% (inactive)
NC1=C(N)C(=O)c2ccccc2C1=O	22% (inactive)	28% (inactive)	44% (inactive)	43% (inactive)
O=C(O)c1cccc(-c2ccc3ccc(Br)c(OCc4ccccc4)c3n2)n1	-23% (inactive)	-18% (inactive)	-7% (inactive)	
COc1ccc2ncccc2c1[N+](=O)[O-]	-12% (inactive)	17% (inactive)	19% (inactive)	
COC1=C(Br)C(=O)c2ncccc2C1=O	75%	88%	7% (inactive)	
O=C1C(Br)=CC(=O)c2ncccc21	-57% (inactive)	12% (inactive)	10% (inactive)	10% (inactive)
COC1=C(I)C(=O)c2nc(C#N)ccc2C1=O	60%	63%	98%	97%
COc1ccc2nc(C#N)ccc2c1[N+](=O)[O-]	-24% (inactive)	2% (inactive)	16% (inactive)	
COC1=CC(=O)c2nc(C#N)ccc2C1=O	68%	88%	99%	97%
NC1=CC(=O)c2cccnc2C1=O	70%	89%	100%	99%
CCOC(=O)c1nc(C(=O)OCC)c(C(=O)OCC)c(-c2ccc(OC)c(OC)c2OCc2ccccc2)c1C	-15% (inactive)	-31% (inactive)	-7% (inactive)	
O=C1C=C(Br)C(=O)c2ncccc21	-17% (inactive)	14% (inactive)	76%	56%
O=C1C(O)=C(O)C(=O)c2ncccc21	39% (inactive)	41% (inactive)	96%	83%
COC(=O)c1nc(-c2ccc3c(n2)C(=O)C(Br)=CC3=O)c2[nH]c3ccccc3c2c1C	-24% (inactive)	-15% (inactive)	-16% (inactive)	
COC1=C(N)C(=O)c2ncccc2C1=O	57%	78%	100%	87%

The next lines start with the values.

inhibition [1]	inhibition [2]	inhibition [3]	inhibition [4]	SMILES
-41% (inactive)	-13% (inactive)	24% (inactive)		COC(=O)c1nnc(C(=O)OC)c(-c2ccc3ccccc3n2)n1
-21% (inactive)	-14% (inactive)	15% (inactive)		COC(=O)c1nnc(C(=O)OC)c(-c2ccc3cc(OC)ccc3n2)n1
-20% (inactive)	-18% (inactive)	16% (inactive)		COC(=O)c1cc(-c2ccccc2)c(C(=O)OC)c(-c2ccc3ccccc3n2)n1
-6% (inactive)	-22% (inactive)	-30% (inactive)		COC(=O)c1nc(C(=O)OC)c(N)c(-c2ccccc2Br)c1C
71%	85%	97%	98%	NC1=CC(=O)c2ccc(-c3cccc(C(=O)O)n3)nc2C1=O
0% (inactive)	-26% (inactive)	-43% (inactive)		COC(=O)c1cccc(-c2ccc3c(n2)C(=O)C(Br)=CC3=O)n1
5% (inactive)	-29% (inactive)	-20% (inactive)		COC(=O)c1nc(C(C)=O)c2[nH]c3ccccc3c2c1C
75%	92%	84%		COC(=O)c1cccc(-c2ccc3c(n2)C(=O)C(N)=CC3=O)n1
-38% (inactive)	7% (inactive)	18% (inactive)		COC(=O)c1nnc(C(=O)OC)c(-c2ccc3c([N+](=O)[O-])c(OC)ccc3n2)n1
50%	62%	100%	91%	COC1=C(Br)C(=O)c2nc(-c3ccccn3)ccc2C1=O
-5% (inactive)	-22% (inactive)	-28% (inactive)		COC(=O)c1cccc(-c2ccc3ccc(Br)c(O)c3n2)n1
-20% (inactive)	-19% (inactive)	-30% (inactive)		COC(=O)c1nc(C(=O)OC)c(NC(C)=O)c(-c2ccccc2Br)c1C
-37% (inactive)	35% (inactive)	8% (inactive)		COc1ccc2nc(C#N)ccc2c1
